# Experimental data published in the RNAGym collection of RNA variant scans (doi:10.1126/science.aae0568).
# Fewer inactive variants are shown than the library holds.
# B1: tRNA (parent)
# chain: GUUCCGUUGGCGUAAUGGUAACGCGUCUCCCUCCUAAGGAGAAGACUGCGGGUUCGAGUCCCGUACGGAACG
# Variants of: B1
# Assay: yeast fitness relative to wild type (ratio to wild type); higher = fitter; tRNA-Arg(CCU), competitive growth, 37 C, YPD
# Outline: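 Start and end populations of a pooled competition were compared by 100-nucleotide paired-end sequencing of gene amplicons. The Saccharomyces cerevisiae strains carried tRNA-Arg(CCU) gene variants at the native genomic locus, synthesised with a 3% per-site mutation rate at 69 sites, and competed in YPD at 37°C for 24 hours in six parallel replicates. Darwinian fitness relative to wild type was based on the change in genotype frequencies. Genotypes required ≥ 100 starting reads, and estimates < 0.5 were set to 0.5.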
row,Variant,yeast fitness
1,GUUACGUUGGCGUAAUGGUAACGCGUCUCCCUCCUAAGGAGUAGACUGCGGGUUGGAGUCCCGUACGGAACG,≤ 0.5
2,GUUACGUUGGCGUAAUGGUAACGCGUCUCCCUCCUAAGGAGACGACUGCGGGUUCGAGUCCCGUACGGAACG,0.89
3,GUUACGUUGGCGUAAUGGUAACGCGUCUCCCUCCUAAGGAGACGACUGCGGGUUCGAAUCCCGUACGGAACG,0.588
4,GUUACGUUGGCGUAAUGGUAACGCGUCUCCCUCCUAAGGAGAGGACUGCGGGUUCGAGUCCCGUACGGAACG,0.785
5,GUUACGUUGGCGUAAUGGUAACGCGUCUCCCUCCUAAGGAGAUGACUGCGGGUUCGAGUACCGUACGGAACG,≤ 0.5
6,GUUACGUUGGCGUAAUGGUAACGCGUCUCCCUCCUAAGGAGAUGACGGCGGGUUCGAGUCCCGUACGGAACG,≤ 0.5
7,GUUACGUUGGCGUAAUGGUAACGCGUCUCCCUCCUAAGGAGAAGGCUGCGGGUUCGAGUCCCGUACGGAACG,0.808
8,GUUACGUUGGCGUAAUGGUAACGCGUCUCCCUCCUAAGGAGAAGUCUGCGGGUUCGAGUCCCGUACGGAACG,0.818
9,GUUACGUUGGCGUAAUGGUAACGCGUCUCCCUCCUAAGGAGAAGUCUGCGAGUUCGAGUCCCGUACGGAACG,≤ 0.5
10,GUUACGUUGGCGUAAUGGUAACGCGUCUCCCUCCUAAGGAGAAGUCAGCGGGUUCGAGUCCCGUACGGAACG,≤ 0.5
11,GUUACGUUGGCGUAAUGGUAACGCGUCUCCCUCCUAAGGAGAAGACUGCGGGUUCGCGUCCCGUACGGAACG,0.57
12,GUUACGUUGGCGUAAUGGUAACGCGUCUCCCUCCUAAGGAGAAGACUGCGGGUUCGCGUCGCGUACGGAACG,≤ 0.5
13,GUUACGUUGGCGUAAUGGUAACGCGUCUCCCUCCUAAGGAGAAGACUGCGGGUUCGCGUCCCGUAUGGAACG,≤ 0.5
14,GUUACGUUGGCGUAAUGGUAACGCGUCUCCCUCCUAAGGAGAAGACUGCGGGUUCGGGUCCCGUACGGAACG,0.841
15,GUUACGUUGGCGUAAUGGUAACGCGUCUCCCUCCUAAGGAGAAGACUGCGGGUUCGGGUCCCGUACGGACCG,0.617
16,GUUACGUUGGCGUAAUGGUAACGCGUCUCCCUCCUAAGGAGAAGACUGCGGGUUCGGGUCCCGUACGGAUCG,0.587
17,GUUACGUUGGCGUAAUGGUAACGCGUCUCCCUCCUAAGGAGAAGACUGCGGGUUCGGGUCCGGUAGGGAACG,≤ 0.5
18,GUUACGUUGGCGUAAUGGUAACGCGUCUCCCUCCUAAGGAGAAGACUGCGGGUUCGAGUCCCGUCCGGAACG,0.658
19,GUUACGUUGGCGUAAUGGUAACGCGUCUCCCUCCUAAGGAGAAGACUGCGGGUUCGAGUCCCGUCCUGAACG,≤ 0.5

row,Variant,yeast fitness
1,GUUACGUUGGCGUAAUGGUAACGCGUCUCCCUCCUAAGGAGAAGACUGCGGGUUCGAGUCCCGUUCGGUACG,0.774
2,GUUACGUUGGCGUAAUGGUAACGCGUCUCCCUCCUAAGGAGAAGACUGCGGGUUCGAGUCCCGUUAGGAACG,≤ 0.5
3,GUUACGUUGGCGUAAUGGUAACGCGUCUCCCUCCUAAGGAGAAGACUGCGGGUUCGAGUCCCGUACGGCACG,0.863
4,GUUACGUUGGCGUAAUGGUAACGCGUCUCCCUCCUAAGGAGAAGACUGCGGGUUCGAGUCCCGUACGGGACG,0.904
5,GUUACGUUGGCGUAAUGGUAACGCGUCUCCCUCCUAAGGAGAAGACUGCGGGUUCGAGUCCCGUACGGUACG,0.952
6,GUUAAGUUGGCGUAAUGGUUACGCGUCUCCCUCCUAAGGAGAAGAUUACGGGUUCGAGUCCCGUACGGAACG,≤ 0.5
7,GUUAAGUUGGCGUAAUGGUAACGCGUCUCCCUCCUAAGGAGAGGACUGCGGGUUCGAGUCCCGUACGGAACG,0.529
8,GUUAAGUUGGCGUAAUGGUAAAGCGUCGCCCUGCUAAGGAGAAGACUGCGGGUUCGGGUCCCGUACCGAACG,≤ 0.5
9,GUUAAGUUGGCGUAAUGGUAACGCGUCUGCCUCCUAACGAGAAGACUGCGGGUUCGAGUCCCGUUCGGAACG,≤ 0.5
10,GUUAAGUUGGCGUAAUGGUAACGCGUCUCAUUACUAAGGUGAAGACUGCGGGUUCGAGUGCCGUACGGAACG,≤ 0.5
11,GUUAAGUUGGCGUAAUGGUAACGCGUCUCCCUCAUAAGGAGAGGACUGCGGGUUCGAGUCCCGUACGGAACG,≤ 0.5
12,GUUAAGUUGGCGUAAUGGUAACGCGUCUCCCUCCUAAGGAGAAGACUGCGGGUUCGAGUACCGUACGGAACG,0.671
13,GUUAAGUUGGCGUAAUGGUAACACGUCUCCCUCCUAAGGAGAAGACUGCGGGUUCGAGUCCCGUACGGAACG,≤ 0.5
14,GUUAAGUUGGCGUAAUGGUAACGCGUCUCCCUCCCAAGGAGAAAACUCCGGGUUGGAGUCCCGUACGGUACG,≤ 0.5
15,GUUAGGUUGGCGUAAUGGUAACGCGUCUCCCUCCUAAGGAGAAGACUGCGGGUUCGAGUCCCGUACGGAACG,0.571
16,GUUAGGUUGGCGUAGUGGUAACCCGUCUCUCUCCUAAGGAGAAGACUGCGGGUUCGAGUCCCGUACGGAACG,≤ 0.5
17,GUUAGGUUGGCGUAAUGGUCACGCGUCUCCCUCCUAAGGUGAAGACUGCGGGUUCGAGUCCCGUACGGAACG,0.5
18,GUUAGGUUGGCGUAAUGGUCACGCGUCUCCCUCCUAAGGUGAAGACUGCGGGUUCGAGUCGCGUACGGAACG,≤ 0.5
